Test results as given in PubChem BioAssay AID652196 (Vanderbilt Specialized Chemistry Center, 2013).

Molecular target: Metabotropic glutamate receptor 5 (Rattus norvegicus) (UniProt P31424)
Test: rat mGlu5 radioligand displacement Ki – biochemical, HEK293A membranes, [3H]methoxyPEPy, full curve, dose response (AID 652196)
Conditions: rmGlu5 HEK293A membranes, [3H]methoxyPEPy displacement
Outline: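 System: rat mGlu5 HEK293A cell membranes; amount: 50 µg membrane protein per well; medium: HEPES-buffered HBSS with probenecid, pH 7.4; reagent: radioligand [3H]methoxyPEPy at 2 nM; compound: 10 doses, 0.1 nM–10 µM, 1% DMSO; schedule: membrane, radioligand and compound incubation 1 h at room temperature; measured by: filter binding with scintillation counting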

Chain of Metabotropic glutamate receptor 5 (Rattus norvegicus) (P31424 whole entry, looked up): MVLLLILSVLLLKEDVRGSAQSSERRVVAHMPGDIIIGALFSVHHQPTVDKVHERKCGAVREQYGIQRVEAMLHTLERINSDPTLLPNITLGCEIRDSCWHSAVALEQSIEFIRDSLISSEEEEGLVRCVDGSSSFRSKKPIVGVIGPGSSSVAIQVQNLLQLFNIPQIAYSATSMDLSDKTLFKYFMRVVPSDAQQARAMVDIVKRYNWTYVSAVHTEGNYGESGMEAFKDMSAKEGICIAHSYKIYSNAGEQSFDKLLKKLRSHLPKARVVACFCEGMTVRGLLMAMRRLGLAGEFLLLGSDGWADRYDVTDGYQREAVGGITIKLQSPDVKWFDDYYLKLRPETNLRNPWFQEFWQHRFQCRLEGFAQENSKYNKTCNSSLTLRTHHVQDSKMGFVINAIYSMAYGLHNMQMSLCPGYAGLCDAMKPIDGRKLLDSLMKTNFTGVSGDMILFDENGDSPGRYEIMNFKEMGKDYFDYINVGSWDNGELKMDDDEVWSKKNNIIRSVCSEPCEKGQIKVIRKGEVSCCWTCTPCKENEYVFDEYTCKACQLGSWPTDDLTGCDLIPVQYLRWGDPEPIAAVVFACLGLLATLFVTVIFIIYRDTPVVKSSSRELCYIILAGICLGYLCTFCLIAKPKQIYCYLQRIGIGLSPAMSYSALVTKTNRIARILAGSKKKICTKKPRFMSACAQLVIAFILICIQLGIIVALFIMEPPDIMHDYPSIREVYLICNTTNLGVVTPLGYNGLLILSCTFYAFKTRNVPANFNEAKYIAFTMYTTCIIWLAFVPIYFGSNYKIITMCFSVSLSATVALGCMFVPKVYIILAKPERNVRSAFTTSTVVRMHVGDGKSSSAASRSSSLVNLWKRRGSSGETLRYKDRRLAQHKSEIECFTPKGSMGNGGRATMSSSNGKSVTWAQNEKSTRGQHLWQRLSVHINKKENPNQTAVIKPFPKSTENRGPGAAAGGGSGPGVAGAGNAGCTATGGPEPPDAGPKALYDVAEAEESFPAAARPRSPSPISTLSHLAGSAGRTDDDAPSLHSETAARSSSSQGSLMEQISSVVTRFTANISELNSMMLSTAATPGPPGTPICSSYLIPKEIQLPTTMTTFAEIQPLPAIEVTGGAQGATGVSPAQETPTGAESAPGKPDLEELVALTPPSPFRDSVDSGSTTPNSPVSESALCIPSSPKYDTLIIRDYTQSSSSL

Ki | Structure (SMILES)
0.0296 µM | O=C(c1ccc(C#Cc2cccc(F)c2)cc1)N1CCC1
0.0054 µM | CC1CCN1C(=O)c1ccc(C#Cc2cccc(F)c2)cn1 (centres undefined)
0.0121 µM | O=C(c1ccc(C#Cc2cccc(F)c2)cn1)N1CCCCC1
0.0187 µM | O=C(c1ccc(C#Cc2cccc(F)c2)cn1)N1CCCCCC1
0.0182 µM | O=C(c1ccc(C#Cc2cccc(F)c2)cn1)N1CC2CC2C1 (centres undefined)
0.019 µM | O=C(c1ccc(C#Cc2cccc(F)c2)cn1)N1CCC(F)(F)C1
0.0516 µM | O=C(c1ccc(C#Cc2cccc(F)c2)cn1)N1CCC1
0.0487 µM | O=C(c1ccc(C#Cc2cccc(F)c2)cn1)N1CC(F)C1
0.0677 µM | O=C(c1ccc(C#Cc2cccc(F)c2)cn1)N1CCOCC1
